Measured values: ChEMBL document CHEMBL5724801, “EUbOPEN Chemogenomics Library - Multiplex” (2024)
Several values for one entry are separate records, joined by “and”; a condition that tells them apart may be missing. Equal values may be shown once.

System: HEK-293T
Assay: Multiplex assay against HEK293T
Type: toxicity, cell-based
Settings: human
How it was run: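 Phenotypes for tubulin, mitochondrial mass and membrane permeability are expressed as per cents of healthy-nucleus cells. Cells were stained live at seeding with Hoechst33342, BioTracker Green Microtubule Cytoskeleton Dye, MitoTracker Red and Annexin V Alexa Fluor 680, then imaged after compound addition on a CQ1 microscope at 37°C and 5% CO2. Machine-learning gating in CellPathfinder separated Hoechst high-intensity objects from normal cells, divided normal cells by nuclear state (healthy, pyknosed, fragmented) and divided pyknosed cells into mitotic or apoptotic.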

[1] = 12 h, 1 µM, compound concentration 1 uM
[2] = 12 h, 10 µM, compound concentration 10 uM
[3] = 24 h, 1 µM, compound concentration 1 uM
[4] = 24 h, 10 µM, compound concentration 10 uM
[5] = 48 h, 1 µM, compound concentration 1 uM
[6] = 48 h, 10 µM, compound concentration 10 uM

Compound: CN1CCN(c2nc3cc(C(F)(F)F)ccc3n3cccc23)CC1.O=C(O)/C=C\C(=O)O.O=C(O)/C=C\C(=O)O
- Population Apoptotic (%) [1]: 37% and 53%
- Population Fragmented Nuclei (%) [1]: 5% and 8%
- Population Healthy Nuclei (%) [1]: 80% and 77%
- Population Hoechst High Intensity Objects (%) [1]: 10% and 5%
- Population Membrane Permeable-Phenotype (%) [1]: 0%
- Population Mitochondria Different-Phenotype (%) [1]: 48% and 76%
- Population Mitotic Cells (%) [1]: 62% and 46%
- Population Normal (%) [1]: 89% and 94%
- Population Pyknosed Nuclei (%) [1]: 13% and 14%
- Population Tubulin-Different-Phenotype (%) [1]: 33% and 35%
- Total Cell Count [1]: 438 and 332
- Population Apoptotic (%) [2]: 68% and 64%
- Population Fragmented Nuclei (%) [2]: 7% and 5%
- Population Healthy Nuclei (%) [2]: 76%
- Population Hoechst High Intensity Objects (%) [2]: 14% and 9%
- Population Membrane Permeable-Phenotype (%) [2]: 0%
- Population Mitochondria Different-Phenotype (%) [2]: 73% and 89%
- Population Mitotic Cells (%) [2]: 31% and 35%
- Population Normal (%) [2]: 85% and 90%
- Population Pyknosed Nuclei (%) [2]: 15% and 18%
- Population Tubulin-Different-Phenotype (%) [2]: 64% and 66%
- Total Cell Count [2]: 396 and 286
- Population Apoptotic (%) [3]: 33% and 54%
- Population Fragmented Nuclei (%) [3]: 9% and 6%
- Population Healthy Nuclei (%) [3]: 81% and 83%
- Population Hoechst High Intensity Objects (%) [3]: 6%
- Population Membrane Permeable-Phenotype (%) [3]: 1% and 0%
- Population Mitochondria Different-Phenotype (%) [3]: 30% and 50%
- Population Mitotic Cells (%) [3]: 66% and 45%
- Population Normal (%) [3]: 93%
- Population Pyknosed Nuclei (%) [3]: 9% and 10%
- Population Tubulin-Different-Phenotype (%) [3]: 24% and 25%
- Total Cell Count [3]: 557 and 390
- Population Apoptotic (%) [4]: 41% and 63%
- Population Fragmented Nuclei (%) [4]: 8% and 10%
- Population Healthy Nuclei (%) [4]: 77% and 78%
- Population Hoechst High Intensity Objects (%) [4]: 9% and 7%
- Population Membrane Permeable-Phenotype (%) [4]: 0%
- Population Mitochondria Different-Phenotype (%) [4]: 65% and 79%
- Population Mitotic Cells (%) [4]: 58% and 36%
- Population Normal (%) [4]: 90% and 92%
- Population Pyknosed Nuclei (%) [4]: 13% and 10%
- Population Tubulin-Different-Phenotype (%) [4]: 62% and 58%
- Total Cell Count [4]: 490 and 378
- Population Apoptotic (%) [5]: 20% and 37%
- Population Fragmented Nuclei (%) [5]: 13%
- Population Healthy Nuclei (%) [5]: 78% and 79%
- Population Hoechst High Intensity Objects (%) [5]: 3% and 5%
- Population Membrane Permeable-Phenotype (%) [5]: 2% and 0%
- Population Mitochondria Different-Phenotype (%) [5]: 17% and 42%
- Population Mitotic Cells (%) [5]: 79% and 62%
- Population Normal (%) [5]: 96% and 94%
- Population Pyknosed Nuclei (%) [5]: 7%
- Population Tubulin-Different-Phenotype (%) [5]: 17% and 21%
- Total Cell Count [5]: 915 and 535
- Population Apoptotic (%) [6]: 50% and 52%
- Population Fragmented Nuclei (%) [6]: 15% and 11%
- Population Healthy Nuclei (%) [6]: 75% and 77%
- Population Hoechst High Intensity Objects (%) [6]: 10% and 12%
- Population Membrane Permeable-Phenotype (%) [6]: 2% and 0%
- Population Mitochondria Different-Phenotype (%) [6]: 41% and 65%
- Population Mitotic Cells (%) [6]: 50% and 47%
- Population Normal (%) [6]: 89% and 87%
- Population Pyknosed Nuclei (%) [6]: 8% and 10%
- Population Tubulin-Different-Phenotype (%) [6]: 44% and 56%
- Total Cell Count [6]: 672 and 472

Compound: COCCNc1cc(NC(=O)N2CCCc3cc(CN4CCN(C)CC4=O)c(C=O)nc32)ncc1C#N [FGF401]
- Population Apoptotic (%) [1]: 5.7% and 11.57%
- Population Fragmented Nuclei (%) [1]: 1.49% and 2.8%
- Population Hoechst High Intensity Objects (%) [1]: 0%
- Population Membrane Permeable-Phenotype (%) [1]: 1.74% and 5.56%
- Population Mitotic Cells (%) [1]: 94.3% and 88.43%
- Population Normal (%) [1]: 100%
- Population Pyknosed Nuclei (%) [1]: 47.16% and 84.62%
- Population Tubulin-Different-Phenotype (%) [1]: 6.4% and 11.11%
- Total Cell Count [1]: 335 and 143
- Population Fragmented Nuclei (%) [2]: 2.52% and 7.02%
- Population Hoechst High Intensity Objects (%) [2]: 0%
- Population Membrane Permeable-Phenotype (%) [2]: 0.56% and 0%
- Population Mitochondria Different-Phenotype (%) [2]: 28.09% and 26.67%
- Population Mitotic Cells (%) [2]: 94.7% and 80.22%
- Population Normal (%) [2]: 100%
- Population Pyknosed Nuclei (%) [2]: 41.51% and 79.82%
- Total Cell Count [2]: 318 and 114
- Population Apoptotic (%) [3]: 13.08% and 17.17%
- Population Fragmented Nuclei (%) [3]: 0.93% and 3.47%
- Population Healthy Nuclei (%) [3]: 74.95% and 27.78%
- Population Hoechst High Intensity Objects (%) [3]: 0%
- Population Membrane Permeable-Phenotype (%) [3]: 1.49% and 2.5%
- Population Mitochondria Different-Phenotype (%) [3]: 17.33% and 12.5%
- Population Mitotic Cells (%) [3]: 86.92% and 82.83%
- Population Normal (%) [3]: 100%
- Population Pyknosed Nuclei (%) [3]: 24.12% and 68.75%
- Population Tubulin-Different-Phenotype (%) [3]: 19.8% and 10%
- Population Apoptotic (%) [4]: 12.61% and 19.59%
- Population Fragmented Nuclei (%) [4]: 1.6% and 5.3%
- Population Hoechst High Intensity Objects (%) [4]: 0%
- Population Membrane Permeable-Phenotype (%) [4]: 1.05% and 3.57%
- Population Mitochondria Different-Phenotype (%) [4]: 16.84% and 25%
- Population Mitotic Cells (%) [4]: 87.39% and 80.41%
- Population Normal (%) [4]: 100%
- Population Tubulin-Different-Phenotype (%) [4]: 19.21% and 17.86%
- Population Apoptotic (%) [5]: 7.89% and 20.99%
- Population Fragmented Nuclei (%) [5]: 2.1% and 1.11%
- Population Healthy Nuclei (%) [5]: 85.6% and 53.89%
- Population Hoechst High Intensity Objects (%) [5]: 0%
- Population Membrane Permeable-Phenotype (%) [5]: 6.24% and 0%
- Population Mitochondria Different-Phenotype (%) [5]: 18.81% and 29.9%
- Population Mitotic Cells (%) [5]: 92.11% and 79.01%
- Population Normal (%) [5]: 100%
- Population Fragmented Nuclei (%) [6]: 3.22% and 0%
- Population Healthy Nuclei (%) [6]: 84.41% and 59.29%
- Population Hoechst High Intensity Objects (%) [6]: 0% and 0.71%
- Population Membrane Permeable-Phenotype (%) [6]: 4.23% and 1.2%
- Population Mitochondria Different-Phenotype (%) [6]: 18.89% and 40.96%
- Population Mitotic Cells (%) [6]: 94.37% and 80.7%
- Population Normal (%) [6]: 100% and 99.29%

Compound: Cc1cccc(F)c1C(=O)Nc1cnc(-c2cc3c(cc2Cl)OC(F)(F)O3)cn1 [ZEGOCRACTIN]
- Population Apoptotic (%) [1]: 12.35% and 6.45%
- Population Healthy Nuclei (%) [1]: 42.98% and 15.89%
- Population Hoechst High Intensity Objects (%) [1]: 0.27% and 0%
- Population Membrane Permeable-Phenotype (%) [1]: 0% and 4.17%
- Population Mitochondria Different-Phenotype (%) [1]: 33.33% and 20.83%
- Population Mitotic Cells (%) [1]: 87.65% and 93.55%
- Population Normal (%) [1]: 99.73% and 100%
- Population Pyknosed Nuclei (%) [1]: 44.63% and 82.12%
- Total Cell Count [1]: 364 and 151
- Population Apoptotic (%) [2]: 18.42% and 16.15%
- Population Fragmented Nuclei (%) [2]: 2.44% and 4.03%
- Population Healthy Nuclei (%) [2]: 23.41% and 8.72%
- Population Hoechst High Intensity Objects (%) [2]: 2.38% and 0%
- Population Membrane Permeable-Phenotype (%) [2]: 0% and 7.69%
- Population Mitochondria Different-Phenotype (%) [2]: 22.92% and 30.77%
- Population Mitotic Cells (%) [2]: 81.58% and 83.85%
- Population Normal (%) [2]: 97.62% and 100%
- Population Pyknosed Nuclei (%) [2]: 74.15% and 87.25%
- Population Tubulin-Different-Phenotype (%) [2]: 37.5% and 23.08%
- Total Cell Count [2]: 210 and 149
- Population Apoptotic (%) [3]: 23.62% and 14.53%
- Population Fragmented Nuclei (%) [3]: 12.53% and 3.66%
- Population Healthy Nuclei (%) [3]: 61.82% and 25%
- Population Hoechst High Intensity Objects (%) [3]: 0.4% and 0%
- Population Membrane Permeable-Phenotype (%) [3]: 2.29% and 0%
- Population Mitochondria Different-Phenotype (%) [3]: 10.78% and 21.95%
- Population Mitotic Cells (%) [3]: 76.38% and 85.47%
- Population Normal (%) [3]: 99.6% and 100%
- Population Pyknosed Nuclei (%) [3]: 25.66% and 71.34%
- Population Tubulin-Different-Phenotype (%) [3]: 10.78% and 17.07%
- Population Apoptotic (%) [4]: 34.16% and 33.09%
- Population Fragmented Nuclei (%) [4]: 0.76% and 3.75%
- Population Hoechst High Intensity Objects (%) [4]: 0.75% and 0%
- Population Membrane Permeable-Phenotype (%) [4]: 0%
- Population Mitochondria Different-Phenotype (%) [4]: 52.48% and 27.78%
- Population Mitotic Cells (%) [4]: 65.84% and 66.91%
- Population Normal (%) [4]: 99.25% and 100%
- Population Pyknosed Nuclei (%) [4]: 60.98% and 85%
- Total Cell Count [4]: 266 and 160
- Population Apoptotic (%) [5]: 9.86% and 16.85%
- Population Fragmented Nuclei (%) [5]: 5.17% and 0.94%
- Population Healthy Nuclei (%) [5]: 80.45% and 57.08%
- Population Hoechst High Intensity Objects (%) [5]: 0% and 0.47%
- Population Membrane Permeable-Phenotype (%) [5]: 4.53% and 2.48%
- Population Mitochondria Different-Phenotype (%) [5]: 22.67% and 22.31%
- Population Mitotic Cells (%) [5]: 90.14% and 83.15%
- Population Normal (%) [5]: 100% and 99.53%
- Population Pyknosed Nuclei (%) [5]: 14.39% and 41.98%
- Population Apoptotic (%) [6]: 30.82% and 29%
- Population Fragmented Nuclei (%) [6]: 1.98% and 3.11%
- Population Healthy Nuclei (%) [6]: 61.88% and 34.78%
- Population Hoechst High Intensity Objects (%) [6]: 0.49% and 2.42%
- Population Membrane Permeable-Phenotype (%) [6]: 2% and 0%
- Population Mitochondria Different-Phenotype (%) [6]: 76.4% and 44.64%
- Population Mitotic Cells (%) [6]: 69.18% and 71%
- Population Normal (%) [6]: 99.51% and 97.58%
- Population Pyknosed Nuclei (%) [6]: 36.14% and 62.11%
- Total Cell Count [6]: 406 and 165
